Screening results (PubChem)
CXCR6 inh: CXCR6 receptor inhibitors, primary screen, cell-based, beta-arrestin, luminescence, CHO-K1 PathHunter, 1536-well; inhibition, % at 20 µM; 0.36% of 360,000 active; C-X-C chemokine receptor type 6 (Homo sapiens), O00574; in the data active = inhibition above about 34%, passing the limit was not always enough;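 also: antagonist mode with CXCL16 agonist at 10 nM final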
Target sequence (O00574 whole entry, looked up): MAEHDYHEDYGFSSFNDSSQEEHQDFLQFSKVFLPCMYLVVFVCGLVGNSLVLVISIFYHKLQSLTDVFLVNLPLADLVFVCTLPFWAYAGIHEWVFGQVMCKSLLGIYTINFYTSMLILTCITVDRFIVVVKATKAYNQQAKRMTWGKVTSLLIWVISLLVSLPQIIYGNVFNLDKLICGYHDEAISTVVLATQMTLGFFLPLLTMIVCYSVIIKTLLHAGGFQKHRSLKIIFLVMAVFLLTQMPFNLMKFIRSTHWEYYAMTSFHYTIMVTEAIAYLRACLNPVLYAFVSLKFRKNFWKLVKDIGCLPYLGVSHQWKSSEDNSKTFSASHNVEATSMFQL
CCR6 antag: CCR6 receptor antagonists, primary screen, cell-based, CHO-K1, luminescence, beta-arrestin, uHTS; C-C chemokine receptor type 6 (Homo sapiens), P51684; CHO-K1 CCR6 PathHunter beta-arrestin, CCL20-stimulated; inhibition, % at 20 µM; 0.49% of 340,000 active; AID 493098, 2011;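 active = compounds whose inhibition of the agonist-driven luminescence signal at 20 µM reaches about 50%, limit read from the data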;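 also: cells stimulated with CCL20 at 14 nM final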
APJ antagonist: antagonists of human apelin receptor APJ, primary screen, CHO-K1 cells, beta-arrestin complementation, luminescence; P35414; inhibition, % at 20 µM; 0.32% of 330,000 active;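 active = inhibition above about 40% at 20 µM, limit read from the data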;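 also: cells challenged with 10 nM apelin-13 agonist together with compound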
Target sequence (P35414 whole entry, looked up): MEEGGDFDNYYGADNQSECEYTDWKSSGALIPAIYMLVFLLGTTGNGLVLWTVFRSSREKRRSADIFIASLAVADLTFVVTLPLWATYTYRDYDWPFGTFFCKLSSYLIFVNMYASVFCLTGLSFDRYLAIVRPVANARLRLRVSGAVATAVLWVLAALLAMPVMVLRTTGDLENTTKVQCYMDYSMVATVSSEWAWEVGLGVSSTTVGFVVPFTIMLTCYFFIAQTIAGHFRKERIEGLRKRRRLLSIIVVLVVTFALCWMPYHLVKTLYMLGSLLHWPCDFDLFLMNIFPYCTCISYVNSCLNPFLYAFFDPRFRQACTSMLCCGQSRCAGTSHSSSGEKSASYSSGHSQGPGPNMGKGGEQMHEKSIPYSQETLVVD
EBI2 antag: EBI2 receptor antagonists, beta-arrestin recruitment, primary screen, cell-based, luminescence, 7a,25-OHC stimulation, uHTS | G-protein coupled receptor 183 (Homo sapiens), P32249 | 7a,25-OHC stimulated | inhibition, % at 5 µM | 0.81% of 360,000 active | AID 651636, 2012; in the data active = inhibition above about 38%;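 also: enzyme fragment complementation signal reports receptor beta-arrestin coupling in cells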
APJ agonist: agonists of human apelin receptor APJ, primary screen, CHO-K1 cells, PathHunter beta-arrestin, luminescence | P35414 | 0% DMSO wells, 100% apelin | activation, % at 20 µM | 0.11% of 330,000 active | AID 2520, 2010;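 active = activation more than six SD over the plate average, tested at 20 µM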
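Assay system: CHO-K1 cells stably expressing ProLink-tagged human APJ and arrestin–beta-gal acceptor. Compound dosing: 20 µM single point, 1% DMSO. Times: 16-18 h seeding, 90 min dark compound exposure, 60 min detection. Detection: beta-gal luminescence. Evaluation: APJ–arrestin association signal. Controls: negative DMSO alone, positive Apelin-13 at 10 nM.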
APJ ag confirm: agonists of human apelin receptor APJ, confirmation, cell-based, single concentration, CHO-K1, beta-arrestin, luminescence; activation, % at 20 µM; AID 2764, 2010; shares compounds with APJ agonist; 10% of 310 active; CHO-K1 APJ PathHunter beta-arrestin;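 active = activation above 40%, taking the highest of four retests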
APJ antag confirm: APJ antagonists blocking beta-arrestin recruitment, confirmation, cell-based, luminescence, single concentration, uHTS hits. shares compounds with APJ antagonist. antagonist mode. inhibition, % at 20 µM. 66% of 950 active. AID 2766, 2010; in the data active = inhibition above about 50%
Numbers stand for hits; 0 = inactive; - = no result given. Only some compounds are listed: those with a hit (about 1.5% of all), similar ones and a draw of the others.

SMILES | CXCR6 inh | CCR6 antag | APJ antagonist | EBI2 antag | APJ agonist | APJ antag confirm | others
COc1ccc(Cl)cc1/C=C/c1ccc2cccc(O)c2n1 | 0 | 0 | 0 | 0 | 0 | -
O=C(Nc1cnn(Cc2ccc(F)cc2)c1)c1cnccn1 | 0 | 0 | 0 | 0 | 0 | -
COc1cc(/C=C/C(=O)OCC(=O)NCC2CCCO2)ccc1OCC#N (configuration not stated) | 0 | 0 | 0 | 0 | 0 | -
Cc1cccc2c1N(C)C(=O)C2=O | 0 | 0 | 0 | 0 | 0 | -
COc1ccc(/C=C/C(=O)Oc2cccc(/C=N/NC(=O)Cc3ccc(Br)cc3)c2)cc1 | 0 | 0 | 0 | 0 | 0 | -
C[C@@H](c1ccccc1)N1C[C@@H](COCc2ccccc2)Oc2cc(N3CCC[C@H]3CO)ccc2S1(=O)=O | 0 | - | - | 0 | - | -
c1ccc(C2=NN(c3ccccc3)CC2)cc1 | 0 | 0 | 0 | 0 | 0 | -
CCn1c(=S)sc2c(=O)[nH]c(SCC(=O)Nc3cc(OC)ccc3OC)nc21 | 0 | 0 | 0 | 0 | 0 | -
CC(C)(C)SCCNC(=O)COc1ccc(Cl)cc1 | 0 | 0 | 0 | 0 | 0 | -
C/C(=N/Nc1ccc([N+](=O)[O-])cc1)c1ccc(C)cc1C | 0 | 0 | 0 | 0 | 0 | -
COc1ccccc1NC(=O)CCC(=O)OCc1cccc([N+](=O)[O-])c1 | 0 | 0 | 0 | 0 | 0 | -
COc1ccccc1-n1c(SC)nc(O)cc1=O | 0 | 0 | 0 | 0 | 66 | - | APJ ag confirm=88
NNc1nc(-c2ccccc2)cc(-c2ccccc2)n1 | 45 | 63 | 97 | 0 | 0 | 122
Cc1ccc(Oc2cnc3ccccc3n2)cc1 | 0 | 0 | 0 | 0 | 0 | -
COC(=O)C1=C(Cn2cnc3ccccc32)NC(=O)NC1c1cc(C)ccc1C (configuration not stated) | 0 | 0 | 46 | 0 | 76 | 0 | APJ ag confirm=62
CN(Cc1ccccc1)C(=S)NC(=O)c1cccs1 | 0 | 0 | 40.8 | 0 | 0 | 0
COc1cc2nc(CN3CCN(C(C)=O)CC3)[nH]c(=O)c2cc1OC | 0 | 0 | 0 | 0 | 0 | -
Oc1ccccc1CNc1ccc(Br)cn1 | 0 | 0 | 0 | 0 | 18 | - | APJ ag confirm=0
CCC(=O)N1CCc2cc(Br)cc(S(=O)(=O)N3CCC(C(=O)NC(C)C)CC3)c21 | 0 | 0 | 0 | 0 | 0 | -
Cc1ccc(C2=NS(=O)(=O)N(C)C(C(=O)NCc3ccccc3)=C2)cc1 | 0 | 0 | 0 | 0 | 0 | -
Cc1ccccc1Nc1nnc(SCC2CCCCO2)s1 (configuration not stated) | 0 | 0 | 0 | 0 | 0 | -
COC(=O)c1ccc2c(c1)C(C)(C)C(/C=C/c1ccc(O)cc1)=[N+]2C | 74 | 91 | 70 | 0 | 0 | 129
Oc1ccc(N=Nc2ccc3c(c2)OCCO3)c2ncccc12 | 0 | 54.0 | 52.8 | 0 | 0 | 89.4
CCCCCCCCCn1c2c(c(=N)c3c1CCC3)CCCC2 | 0 | 0 | 41 | 0 | 10 | 0 | APJ ag confirm=0
COc1cccc(-c2csc(N3CCN(C(=O)NC45CC6CC(CC(C6)C4)C5)CC3)n2)c1 | 0 | 0 | 0 | 0 | 0 | -
SMILES | CXCR6 inh | CCR6 antag | APJ antagonist | EBI2 antag | APJ agonist | APJ antag confirm | others
C/C(=N\O)C(=O)C(CN1CCCCC1)CN1CCCCC1 | 0 | 51 | 42 | 0 | 0 | 0
CCCCn1c(NC(=O)c2ccc(Br)o2)c(S(=O)(=O)c2ccccc2)c2nc3ccccc3nc21 | 0 | 0 | 55 | 0 | 0 | 0
FC(F)(F)C(F)(F)C(F)(F)c1nc2nc(Cl)c(Cl)nc2[nH]1 | 0 | - | - | 0 | - | -
Cc1ccc(NC(=O)Cn2sc3nc(C)cc(C)c3c2=O)c(Cl)c1 | 0 | 0 | 0 | 0 | 0 | -
N/C(=N\OC(=O)c1cc(-c2ccccc2)nc2ccccc12)c1ccc(Cl)cc1 | 0 | 0 | 0 | 0 | 16 | - | APJ ag confirm=0
CCn1c(-c2ccccc2)ccc(C#N)c1=O | 0 | 0 | 50 | 0 | 0 | 0
ON1C(c2ccccc2C(F)(F)F)N(O)[C@H]2CCCC[C@H]21 (some centres not stated) | 0 | 0 | 40.2 | 0 | 0 | 0
COc1ccc2[nH]cc(CCNC(=O)COc3ccc4ccc(=O)oc4c3)c2c1 | 0 | 0 | 0 | 0 | 0 | -
CCOc1ccc(/C=C/C2=NNC(=O)CC2)cc1 | 0 | 0 | 0 | 0 | 0 | -
CC(C)(C)C(=O)NC(=S)NNC(=O)c1ccc(-c2ccccc2)cc1 | 84 | 102 | 66 | 0 | 0 | 112
COc1ccc(C=NCCc2ccc(OC)c(OC)c2)cc1OC | 0 | - | - | 0 | - | -
COC(=O)c1cc(N=Nc2sc(N)nc2C)cc(C(=O)OC)c1 | 0 | 0 | 45 | 0 | 0 | 0
COc1cc(S(=O)(=O)N2CCOCC2)ccc1NC(=O)COC(=O)c1ccc(Cl)nc1 | 0 | 0 | 0 | 0 | 0 | -
COc1cccc(N=C2NC(=O)/C(=C/c3cc([N+](=O)[O-])ccc3O)S2)c1 | 0 | 0 | 41.4 | 0 | 0 | 52.0
CCOc1cc(CNc2ccccc2)cc(Br)c1OCC(=O)NC(C)(C)C | 0 | 0 | 0 | 0 | 0 | -
COc1ccc(S(=O)(=O)NC(C)C(=O)Nc2ccc3c(c2)OCCO3)cc1OC (configuration not stated) | 0 | 0 | 46.5 | 0 | 0 | 0
COc1ccc(-c2nc(-c3ccc(NC(=O)c4ccc(Br)o4)cc3)no2)cc1OC | 0 | 0 | 0 | 0 | 47 | - | APJ ag confirm=0
COc1ccc(NC(=O)Nc2cccc3c2O[C@@H](CN(C)CC2CCCCC2)[C@@H](C)CN([C@H](C)CO)C3=O)cc1 | 0 | 0 | 62 | 0 | 0 | 62
O=C(NCCCc1ccccc1)C1CCC(=O)N(Cc2ccc(Cl)cc2)C1 (configuration not stated) | 0 | 0 | 0 | 0 | 0 | -
CC(=O)Nc1ccc(NC(=O)C2(C)CC2(Cl)Cl)cc1 (configuration not stated) | 0 | 0 | 91.4 | 0 | 0 | 0
Cc1ccc(C(=O)COC(=O)CNC(=O)c2ccc(Br)o2)cc1[N+](=O)[O-] | 0 | 0 | 48 | 0 | 0 | 66
COc1cc(/C=N/n2cnn(Cc3ccccc3Cl)c2=S)cc(OC)c1OC | 0 | 0 | 0 | 0 | 0 | -
O=C(CCCC(=O)OCC(=O)c1ccc(Cl)cc1Cl)Nc1cc(C(F)(F)F)ccc1Cl | 0 | 72 | 43 | 0 | 0 | 55
N#Cc1c(N)n(-c2ccc(N)cc2)c2nc3ccccc3nc12 | 0 | 0 | 0 | 0 | 0 | -
CC1(C)Cc2c(C#N)c(SCCC#N)nc(N3CCOCC3)c2CO1 | 0 | 0 | 0 | 0 | 0 | -
Cc1cc(C)cc(N(CC(=O)NCCSc2ccccn2)S(=O)(=O)c2ccccc2)c1 | 0 | 0 | 43 | 0 | 0 | 0
CCOc1cccc(/C=C/c2ccc3cccc(O)c3n2)c1OC | 0 | 0 | 43.0 | 0 | 0 | 72.0
